Tests used:
[1] = target: Mitogen-activated protein kinase kinase kinase 3 (Homo sapiens) (UniProt Q99759); test: Binding affinity to wild-type human partial length MAP3K3 (E320 to Y626 residues) expressed in mammalian expression system assessed as residual binding level at 1 uM by Kinomescan method relative to control
[2] = target: Tyrosine-protein kinase CSK (Homo sapiens) (UniProt P41240); test: Binding affinity to wild-type human full length CSK (M1 to L450 residues) expressed in bacterial expression system assessed as residual binding level at 1 uM by Kinomescan method relative to control
How it was run: (§1)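 KinomeScan, an active site-directed competition binding panel of 468 kinases. The test compound was at 1 μM. The readout is remaining kinase binding as a percentage of the DMSO control. Scores above 35% were treated as weak binding and not listed.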

[3] = target: Serine/threonine-protein kinase WNK3 (Homo sapiens) (UniProt Q9BYP7); test: Binding affinity to wild-type human partial length WNK3 (M1 to D434 residues) expressed in mammalian expression system assessed as residual binding level at 1 uM by Kinomescan method relative to control
[4] = target: Ephrin type-B receptor 3 (Homo sapiens) (UniProt P54753); test: Binding affinity to wild-type human partial length EPHB3 (Q599 to T928 residues) expressed in bacterial expression system assessed as residual binding level at 1 uM by Kinomescan method relative to control
How it was run: (§2)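 Active-site-directed competition binding panel of 468 kinases (KinomeScan), compound at 1 μM. The read-out is kinase remaining bound, given as a percentage of the DMSO control. […]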

[5] = target: Leucine-rich repeat serine/threonine-protein kinase 2 (Homo sapiens) (UniProt Q5S007); test: Binding affinity to wild-type human partial length LRRK2 (H970 to E2527 residues) expressed in mammalian expression system assessed as residual binding level at 1 uM by Kinomescan method relative to control
[6] = target: Tyrosine-protein kinase Tec (Homo sapiens) (UniProt P42680); test: Binding affinity to wild-type human partial length TEC (L341 to D620 residues) expressed in bacterial expression system assessed as residual binding level at 1 uM by Kinomescan method relative to control
[7] = target: Peripheral plasma membrane protein CASK (Homo sapiens) (UniProt O14936); test: Binding affinity to wild-type human partial length CASK (M1 to H315 residues) expressed in mammalian expression system assessed as residual binding level at 1 uM by Kinomescan method relative to control
[8] = target: TRAF2 and NCK-interacting protein kinase (Homo sapiens) (UniProt Q9UKE5); test: Binding affinity to wild-type human partial length TNIK (D4 to K311 residues) expressed in bacterial expression system assessed as residual binding level at 1 uM by Kinomescan method relative to control
[9] = tested on: Phosphatidylinositol 4,5-bisphosphate 3-kinase catalytic subunit alpha isoform (Homo sapiens), P42336 [E545A]; test: Binding affinity to human partial length PIK3CA E545A mutant (R108 to N1068 residues) expressed in mammalian expression system assessed as residual binding level at 1 uM by Kinomescan method relative to control
How it was run: (§3)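 KinomeScan active site-directed competition binding panel (468 kinases), compound tested at 1 μM. Result expressed as remaining kinase signal versus DMSO control (percent of control).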

[10] = tested on: Epidermal growth factor receptor (Homo sapiens), P00533 [UNDEFINED MUTATION]; test: Binding affinity to human partial length EGFR S752-I759del mutant expressed in bacterial expression system assessed as residual binding level at 1 uM by Kinomescan method relative to control; how it was run: as §3
[11] = target: Cyclin-dependent kinase 2 homolog (Plasmodium falciparum (isolate 3D7)) (UniProt P61075); test: Binding affinity to wild-type Plasmodium falciparum full length PK5 (M1 to N288 residues) expressed in mammalian expression system assessed as residual binding level at 1 uM by Kinomescan method relative to control
How it was run: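 Active-site-directed KinomeScan competition binding panel covering 468 kinases, compound tested at 1 μM. Each readout is the kinase signal remaining with compound, expressed as a percentage of the DMSO control. […]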

[12] = tested on: Epidermal growth factor receptor (Homo sapiens), P00533 [UNDEFINED MUTATION]; test: Binding affinity to human partial length EGFR L747-E749del/A750P mutant expressed in bacterial expression system assessed as residual binding level at 1 uM by Kinomescan method relative to control; how it was run: as §3
[13] = tested on: NCI-H1975; test: Antiproliferative activity against human NCI-H1975 cells assessed as reduction in cell viability incubated for 72 hrs by cell-titer glo assay; conditions: NCI-H1975, 72 h
[14] = target: Epithelial discoidin domain-containing receptor 1 (Homo sapiens) (UniProt Q08345); test: Binding affinity to wild-type human partial length DDR1 (R565 to V876 residues) expressed in bacterial expression system assessed as residual binding level at 1 uM by Kinomescan method relative to control; how it was run: as §2
[15] = target: Receptor-type tyrosine-protein kinase FLT3 (Homo sapiens) (UniProt P36888); test: Binding affinity to wild-type human partial length autoinhibited FLT3 (H564 to Y969 residues) expressed in mammalian expression system assessed as residual binding level at 1 uM by Kinomescan method relative to control
[16] = target: Phosphorylase b kinase gamma catalytic chain, skeletal muscle/heart isoform (Homo sapiens) (UniProt Q16816); test: Binding affinity to wild-type human full length PHKG1 (M1 to Y387 residues) expressed in bacterial expression system assessed as residual binding level at 1 uM by Kinomescan method relative to control
How it was run: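 Active-site-directed competition binding panel (KinomeScan) covering 468 kinases. Test agent was screened at 1 μM. The read-out is the remaining kinase signal expressed relative to a DMSO control. Scores above 35%, taken as weak binding, were not reported.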

[17] = target: Mast/stem cell growth factor receptor Kit (Homo sapiens) (UniProt P10721); test: Binding affinity to wild-type human partial length KIT (I571 to D952 residues) expressed in bacterial expression system assessed as residual binding level at 1 uM by Kinomescan method relative to control
[18] = target: Glycogen synthase kinase-3 beta (Homo sapiens) (UniProt P49841); test: Binding affinity to wild-type human full length GSK3B (M1 to T433 residues) expressed in mammalian expression system assessed as residual binding level at 1 uM by Kinomescan method relative to control; how it was run: as §1
[19] = target: Focal adhesion kinase 1 (Homo sapiens) (UniProt Q05397); test: Binding affinity to wild-type human partial length FAK (D402 to R696 residues) expressed in bacterial expression system assessed as residual binding level at 1 uM by Kinomescan method relative to control
[20] = target: Tyrosine-protein kinase TXK (Homo sapiens) (UniProt P42681); test: Binding affinity to wild-type human partial length TXK (L238 to W527 residues) expressed in bacterial expression system assessed as residual binding level at 1 uM by Kinomescan method relative to control
How it was run: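 Active site-directed competition binding panel (KinomeScan, 468 kinases). Test compound at 1 μM. Read-out is kinase binding remaining versus DMSO control, expressed as percent of control. Scores above 35% are treated as weak binding.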

[21] = target: Proto-oncogene tyrosine-protein kinase ROS (Homo sapiens) (UniProt P08922); test: Binding affinity to wild-type human partial length ROS1 (A1921 to N2240 residues) expressed in bacterial expression system assessed as residual binding level at 1 uM by Kinomescan method relative to control

Epidermal growth factor receptor (Homo sapiens), P00533 [UNDEFINED MUTATION], sequence (P00533 whole entry, looked up, stated change not applied, the tested form may be a part): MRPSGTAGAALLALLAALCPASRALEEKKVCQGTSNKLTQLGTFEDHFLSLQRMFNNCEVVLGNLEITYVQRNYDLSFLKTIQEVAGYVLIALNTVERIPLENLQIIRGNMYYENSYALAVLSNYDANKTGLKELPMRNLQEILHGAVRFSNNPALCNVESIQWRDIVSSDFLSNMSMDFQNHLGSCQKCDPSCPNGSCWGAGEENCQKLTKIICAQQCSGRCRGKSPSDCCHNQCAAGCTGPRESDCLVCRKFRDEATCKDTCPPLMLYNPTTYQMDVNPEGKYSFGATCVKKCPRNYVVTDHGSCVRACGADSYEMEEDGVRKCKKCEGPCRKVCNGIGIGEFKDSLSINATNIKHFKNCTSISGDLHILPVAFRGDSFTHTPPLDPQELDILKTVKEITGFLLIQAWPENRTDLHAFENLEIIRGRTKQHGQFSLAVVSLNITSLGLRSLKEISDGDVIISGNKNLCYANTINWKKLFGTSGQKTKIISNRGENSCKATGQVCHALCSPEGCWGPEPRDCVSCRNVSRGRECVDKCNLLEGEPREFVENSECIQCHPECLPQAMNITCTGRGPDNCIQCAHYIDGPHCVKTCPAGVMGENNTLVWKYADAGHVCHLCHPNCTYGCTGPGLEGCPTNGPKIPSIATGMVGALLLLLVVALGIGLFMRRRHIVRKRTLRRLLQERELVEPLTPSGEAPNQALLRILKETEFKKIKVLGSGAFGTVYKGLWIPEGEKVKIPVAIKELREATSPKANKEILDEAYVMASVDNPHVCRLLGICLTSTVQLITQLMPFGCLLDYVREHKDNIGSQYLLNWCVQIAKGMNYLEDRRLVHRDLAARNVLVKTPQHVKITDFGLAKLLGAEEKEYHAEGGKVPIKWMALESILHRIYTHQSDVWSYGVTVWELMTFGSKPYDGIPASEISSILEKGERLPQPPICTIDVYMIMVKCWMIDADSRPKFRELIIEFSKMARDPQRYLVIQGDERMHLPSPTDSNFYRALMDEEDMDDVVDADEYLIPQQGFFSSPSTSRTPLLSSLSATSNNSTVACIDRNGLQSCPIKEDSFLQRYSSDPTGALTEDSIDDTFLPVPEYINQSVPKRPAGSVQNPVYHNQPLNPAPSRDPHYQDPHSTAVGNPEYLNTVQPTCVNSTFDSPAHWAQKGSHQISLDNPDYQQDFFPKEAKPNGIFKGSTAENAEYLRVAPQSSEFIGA
Tyrosine-protein kinase Tec (Homo sapiens), sequence (P42680 whole entry, the tested form may be a part): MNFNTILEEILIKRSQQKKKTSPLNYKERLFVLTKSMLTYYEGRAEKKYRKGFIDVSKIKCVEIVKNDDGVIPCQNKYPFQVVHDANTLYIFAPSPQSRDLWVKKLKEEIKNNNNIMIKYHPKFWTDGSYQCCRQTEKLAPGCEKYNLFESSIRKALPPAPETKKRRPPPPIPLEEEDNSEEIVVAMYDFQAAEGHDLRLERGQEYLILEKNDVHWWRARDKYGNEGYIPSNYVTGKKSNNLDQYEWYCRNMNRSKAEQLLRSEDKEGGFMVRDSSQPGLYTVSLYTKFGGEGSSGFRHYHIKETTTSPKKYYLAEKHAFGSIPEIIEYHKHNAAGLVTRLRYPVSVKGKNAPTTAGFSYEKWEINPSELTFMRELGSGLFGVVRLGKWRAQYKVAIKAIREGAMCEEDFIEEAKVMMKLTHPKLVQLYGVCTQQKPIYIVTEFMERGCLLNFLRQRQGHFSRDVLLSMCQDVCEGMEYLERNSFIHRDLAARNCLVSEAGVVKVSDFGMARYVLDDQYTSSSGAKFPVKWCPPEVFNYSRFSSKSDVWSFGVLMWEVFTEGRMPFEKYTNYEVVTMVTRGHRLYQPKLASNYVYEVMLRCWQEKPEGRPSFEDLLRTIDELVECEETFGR
Receptor-type tyrosine-protein kinase FLT3 (Homo sapiens), sequence (P36888 whole entry, the tested form may be a part, canonical isoform): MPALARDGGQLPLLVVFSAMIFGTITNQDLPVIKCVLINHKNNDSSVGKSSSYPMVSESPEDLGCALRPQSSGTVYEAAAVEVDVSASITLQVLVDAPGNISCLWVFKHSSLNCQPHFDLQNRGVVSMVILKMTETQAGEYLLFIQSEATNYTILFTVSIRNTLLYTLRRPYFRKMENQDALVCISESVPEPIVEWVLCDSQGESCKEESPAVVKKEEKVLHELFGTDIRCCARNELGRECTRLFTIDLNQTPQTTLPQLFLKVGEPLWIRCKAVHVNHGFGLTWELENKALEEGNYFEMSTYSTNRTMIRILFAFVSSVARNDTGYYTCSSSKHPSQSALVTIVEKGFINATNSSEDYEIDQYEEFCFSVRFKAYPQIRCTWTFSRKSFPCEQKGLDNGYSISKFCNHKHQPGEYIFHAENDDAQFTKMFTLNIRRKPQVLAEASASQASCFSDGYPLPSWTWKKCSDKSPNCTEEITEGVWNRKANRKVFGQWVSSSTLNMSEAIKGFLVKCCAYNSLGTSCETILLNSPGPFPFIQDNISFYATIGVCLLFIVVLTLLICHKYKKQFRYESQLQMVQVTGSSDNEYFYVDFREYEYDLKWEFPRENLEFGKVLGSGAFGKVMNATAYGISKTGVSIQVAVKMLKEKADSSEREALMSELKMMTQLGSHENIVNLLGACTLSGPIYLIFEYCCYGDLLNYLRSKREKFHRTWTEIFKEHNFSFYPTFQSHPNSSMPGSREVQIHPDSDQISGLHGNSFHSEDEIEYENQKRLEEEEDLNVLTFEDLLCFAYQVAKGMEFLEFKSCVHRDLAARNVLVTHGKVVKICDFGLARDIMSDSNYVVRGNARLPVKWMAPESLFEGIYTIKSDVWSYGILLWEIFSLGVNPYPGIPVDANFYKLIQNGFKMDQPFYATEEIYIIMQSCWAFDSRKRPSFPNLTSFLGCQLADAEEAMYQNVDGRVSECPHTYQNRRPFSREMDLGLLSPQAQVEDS
Mast/stem cell growth factor receptor Kit (Homo sapiens), sequence (P10721 whole entry, the tested form may be a part): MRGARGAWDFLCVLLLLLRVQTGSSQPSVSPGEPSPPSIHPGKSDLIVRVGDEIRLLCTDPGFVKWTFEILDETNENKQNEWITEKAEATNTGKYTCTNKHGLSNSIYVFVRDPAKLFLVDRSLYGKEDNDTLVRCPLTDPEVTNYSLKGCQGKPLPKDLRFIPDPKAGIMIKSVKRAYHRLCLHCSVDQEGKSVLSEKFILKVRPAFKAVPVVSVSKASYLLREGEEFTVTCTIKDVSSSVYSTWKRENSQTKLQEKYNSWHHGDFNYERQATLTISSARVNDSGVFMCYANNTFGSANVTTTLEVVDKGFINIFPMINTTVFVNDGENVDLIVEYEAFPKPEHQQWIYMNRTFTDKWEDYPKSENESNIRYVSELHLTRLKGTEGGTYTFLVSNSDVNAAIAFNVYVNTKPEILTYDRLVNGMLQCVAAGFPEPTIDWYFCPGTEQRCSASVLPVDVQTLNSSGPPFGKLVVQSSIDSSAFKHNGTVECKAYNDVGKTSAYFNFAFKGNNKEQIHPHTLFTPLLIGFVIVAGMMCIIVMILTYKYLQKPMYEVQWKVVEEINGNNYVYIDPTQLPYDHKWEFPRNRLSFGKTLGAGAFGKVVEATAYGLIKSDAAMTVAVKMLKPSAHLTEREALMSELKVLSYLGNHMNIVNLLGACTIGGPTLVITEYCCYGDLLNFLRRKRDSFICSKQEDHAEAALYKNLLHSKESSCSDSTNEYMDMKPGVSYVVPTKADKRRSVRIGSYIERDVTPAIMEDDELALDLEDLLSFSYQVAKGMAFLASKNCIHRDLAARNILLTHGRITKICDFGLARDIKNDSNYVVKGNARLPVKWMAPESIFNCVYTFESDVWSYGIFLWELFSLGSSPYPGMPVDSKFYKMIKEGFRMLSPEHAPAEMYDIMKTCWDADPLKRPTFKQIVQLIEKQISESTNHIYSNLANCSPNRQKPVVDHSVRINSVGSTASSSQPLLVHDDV
Mitogen-activated protein kinase kinase kinase 3 (Homo sapiens), sequence (Q99759 whole entry, the tested form may be a part): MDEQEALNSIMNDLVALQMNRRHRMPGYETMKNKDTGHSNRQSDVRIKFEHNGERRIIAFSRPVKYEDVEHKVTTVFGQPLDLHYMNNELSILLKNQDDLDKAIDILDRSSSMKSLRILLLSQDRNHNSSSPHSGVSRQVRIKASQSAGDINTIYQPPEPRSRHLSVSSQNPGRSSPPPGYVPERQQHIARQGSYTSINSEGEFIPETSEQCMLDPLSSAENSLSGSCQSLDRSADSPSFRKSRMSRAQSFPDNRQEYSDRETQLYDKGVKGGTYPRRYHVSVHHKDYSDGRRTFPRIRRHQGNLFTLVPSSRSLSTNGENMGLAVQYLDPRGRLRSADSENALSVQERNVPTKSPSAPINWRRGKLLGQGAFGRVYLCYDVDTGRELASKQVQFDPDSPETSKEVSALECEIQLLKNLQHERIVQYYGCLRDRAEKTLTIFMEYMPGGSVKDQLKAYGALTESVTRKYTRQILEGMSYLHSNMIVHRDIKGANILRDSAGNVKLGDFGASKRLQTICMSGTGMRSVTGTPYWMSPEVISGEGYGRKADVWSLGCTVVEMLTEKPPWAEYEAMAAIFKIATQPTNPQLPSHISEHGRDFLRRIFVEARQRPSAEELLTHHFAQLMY
Glycogen synthase kinase-3 beta (Homo sapiens), sequence (P49841 whole entry, looked up, the tested form may be a part): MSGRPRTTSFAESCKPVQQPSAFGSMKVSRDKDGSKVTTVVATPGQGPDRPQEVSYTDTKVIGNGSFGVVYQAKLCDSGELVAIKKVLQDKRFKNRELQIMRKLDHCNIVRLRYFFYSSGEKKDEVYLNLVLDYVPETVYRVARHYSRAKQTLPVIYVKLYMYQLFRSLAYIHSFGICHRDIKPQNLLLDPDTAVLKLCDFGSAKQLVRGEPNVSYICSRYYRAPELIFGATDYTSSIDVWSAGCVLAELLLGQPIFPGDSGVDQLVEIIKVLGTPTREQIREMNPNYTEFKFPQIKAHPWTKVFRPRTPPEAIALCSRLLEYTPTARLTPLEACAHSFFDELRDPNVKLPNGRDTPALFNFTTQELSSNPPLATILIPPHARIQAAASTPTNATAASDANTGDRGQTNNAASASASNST

## C=CC(=O)Nc1ccccc1Nc1nc(Nc2ccc(N3CCN(C)CC3)cc2)ncc1C(=O)Nc1c(C)cccc1Cl
[1]
  Activity: 100%
[2]
  Activity: 1.3%
[3]
  Activity: 100%
[4]
  Activity: 97%
[5]
  Activity: 100%
[6]
  Activity: 95%
[7]
  Activity: 73%
[8]
  Activity: 100%
[9]
  Activity: 94%
[10]
  Activity: 92%
[11]
  Activity: 100%
[12]
  Activity: 66%
[13]
  IC50: 300 nM
[14]
  Activity: 1.1%
[15]
  Activity: 100%
[16]
  Activity: 100%
[17]
  Activity: 40%
[18]
  Activity: 98%
[19]
  Activity: 100%
[20]
  Activity: 17%
[21]
  Activity: 100%

From ChEMBL document CHEMBL4354843, “Structure-Based Design of a Potent and Selective Covalent Inhibitor for SRC Kinase That Targets a P-Loop Cysteine” (J Med Chem, 2020)
